# RAD52 inh = blocks human RAD52 DNA annealing; P43351; recombinant RAD52 DNA annealing, FRET fluorescence; inhibition, % at 18.7 µM; 360,000 compounds, 0.46% hits; AID 651710;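 active = every replicate showing at least 50% inhibition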
# FID counter = fluorescent intercalator displacement, NS3 helicase counter-screen; DNA fluorescent intercalator displacement, fluorescence; 290,000 compounds, 0.17% hits; inhibition, % at 7.9 µM; in the data active = inhibition above about 37%;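 note: higher means more ethidium bromide displaced from hairpin DNA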
# RAD54 branch = blocks human RAD54 Holliday junction branch migration; Q92698; FAM/BHQ fluorescence; inhibition, % at 10.4 µM; 360,000 compounds, 0.14% hits; AID 602329;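 active = mean normalized replicate activity at least 40 and at least half of replicates scoring 40 or more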;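 note: inhibitors cause a drop in the FAM fluorescence signal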
# UBC13 polyUb = human UBC13 polyubiquitination inhibition; P61088; UBC13 polyubiquitin chain formation, TR-FRET; inhibition, % at 20 µM; 330,000 compounds, 0.47% hits; AID 485273; in the data active = inhibition above about 45%, passing the limit was not always enough
# Apaf-1 inh = blocks human Apaf-1 apoptosome activity | O14727 | reconstituted apoptosome caspase-3 activity, DEVD-Rh110 fluorescence | inhibition, % at 20 µM | 330,000 compounds, 0.71% hits | AID 489030; active = inhibition of at least 40% at 20 µM
#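 System – cell-free apoptosome with Apaf-1, procaspase-3 and caspase-9 · Buffer or medium – pH 7.5 Hepes buffer with CHAPS, BSA, DTT · Also added – cytochrome c with DEVD-Rh110 · Times – 30 min compound preincubation, 50 min activation, room temperature · Technique – Rh110 fluorescence intensity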
# Neddyl block = blocks human cullin neddylation; calls only at 25 µM; P61081+Q13564; TR-FRET cullin neddylation, biochemical; 360,000 compounds, 0.58% hits; in the data active = inhibition above about 36%
# Target sequence (P61081 whole entry, looked up): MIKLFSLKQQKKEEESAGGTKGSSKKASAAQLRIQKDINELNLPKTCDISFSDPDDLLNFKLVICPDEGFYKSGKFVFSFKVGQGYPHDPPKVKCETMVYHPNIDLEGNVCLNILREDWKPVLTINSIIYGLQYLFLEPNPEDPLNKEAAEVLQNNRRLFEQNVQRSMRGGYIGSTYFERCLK
# Target sequence (Q13564 whole entry, looked up): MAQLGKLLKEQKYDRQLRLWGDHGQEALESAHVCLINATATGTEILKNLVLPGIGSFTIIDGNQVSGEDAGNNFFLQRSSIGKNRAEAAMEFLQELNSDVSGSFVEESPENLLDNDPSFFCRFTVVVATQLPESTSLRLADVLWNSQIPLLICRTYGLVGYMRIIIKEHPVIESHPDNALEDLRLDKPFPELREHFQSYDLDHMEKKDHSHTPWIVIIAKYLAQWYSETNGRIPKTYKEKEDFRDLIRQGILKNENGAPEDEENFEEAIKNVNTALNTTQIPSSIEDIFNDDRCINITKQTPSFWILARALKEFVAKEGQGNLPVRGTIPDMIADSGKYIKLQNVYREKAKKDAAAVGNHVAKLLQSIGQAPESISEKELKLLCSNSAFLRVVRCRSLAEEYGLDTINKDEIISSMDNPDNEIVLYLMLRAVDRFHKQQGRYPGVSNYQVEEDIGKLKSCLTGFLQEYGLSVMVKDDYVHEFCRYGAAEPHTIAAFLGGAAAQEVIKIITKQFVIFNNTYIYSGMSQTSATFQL
# Neddyl conf = confirmation of human cullin neddylation inhibitors. shares compounds with Neddyl block. TR-FRET cullin neddylation biochemical assay. calls only at 25 µM. 1,800 compounds, 13% hits; in the data active = inhibition above about 40%;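 note: neddylation substrate is the cullin 1 ring ligase complex with SKP2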
# Calls only; - = inactive; . = not tested or not shown; + = active, no number. Rows were chosen to be rich in hits. Some 1.6% of all compounds tested hit in one or more screens of this group.
SMILES,RAD52 inh,FID counter,RAD54 branch,UBC13 polyUb,Apaf-1 inh,Neddyl block,Neddyl conf
N=c1n(Cc2ccccc2)c2ccccc2n1CC(O)c1ccco1 (stereo not drawn),.,-,-,-,-,+,-
CCCN1C[C@@H](C)[C@H](OC)CN(C)C(=O)c2cc(NC(=O)Nc3c(C)noc3C)ccc2OC[C@@H]1C,-,.,-,.,.,.,.
CCN(CC)c1ccc(/C=N\NC(N)=O)cc1,.,-,-,-,-,+,-
CCOC(=O)c1cc2c(=O)n3ccccc3nc2n(C(C)C)c1=NC(=O)c1ccncc1,.,-,-,-,-,+,+
CCN(CC)c1cc(C)c2cc(NC(=O)CNC(C)=O)ccc2n1,.,-,-,-,-,+,+
CCC(=O)Nc1cc(-c2nn(C)c(=O)c3ccccc23)ccc1N1CCCCC1,.,-,-,-,-,+,-
COC(=O)c1ccc(CN(c2ccccn2)S(=O)(=O)c2ccccc2)cc1,.,-,-,.,.,+,-
CN1CCN(CCc2nc3cc(NC(=O)COc4ccc([N+](=O)[O-])cc4)ccc3n2C)CC1,-,-,-,-,-,-,.
CO[C@H]1CN(C)C(=O)c2ccc(NC(=O)C3CCCCC3)cc2OC[C@@H](C)NC[C@H]1C,-,.,-,.,.,.,.
Cc1ccc(S(=O)(=O)N(C)C[C@@H]2Oc3c(NS(=O)(=O)c4ccccc4)cccc3C(=O)N([C@@H](C)CO)C[C@@H]2C)cc1,-,.,-,.,.,.,.
COCC#Cc1ccc([C@H]2[C@H]3CN(C(=O)CN(C)C)CCCCN3[C@H]2CO)cc1,-,.,-,.,.,.,.
CC(C)CC#Cc1ccc2c(c1)O[C@H](CN(C)S(C)(=O)=O)[C@@H](C)CN([C@@H](C)CO)S2(=O)=O,-,.,-,.,.,.,.
O=C(C[C@H]1CC[C@H]2[C@@H](COC[C@H](O)CN2Cc2ccccc2F)O1)N1CCc2ccccc2C1,-,.,-,.,.,.,.
CCOC(=O)c1[nH]c2ccc(Cl)cc2c1NC(=O)/C=C/c1ccc2c(c1)OCO2,-,-,.,-,-,+,-
COc1cc(C(=O)N/N=C/c2sc(N3CCOCC3)nc2-c2ccccc2)cc(OC)c1OC,-,-,.,-,-,+,-
S=C(Nc1ccc2nc(-c3ccccn3)c(-c3ccccn3)nc2c1)N1CCCCC1,.,-,-,-,-,+,.
C/C(=N\NC(=O)c1c(Cl)cnn1C)c1ccc(NC(=O)c2ccc(Br)o2)cc1,-,-,-,-,-,+,-
CCN1[C@H](C(=O)Nc2ccccc2)[C@@H](CO)[C@@H]2Cn3c(ccc(-c4ccccc4)c3=O)[C@@H]21,-,.,-,.,.,.,.
Nc1cccc2c1nnn2C1OC(CO)C(O)C(O)C1O (stereo not drawn),-,-,-,-,-,-,.
N#Cc1cccc(-c2ccc(C3[C@@H]4CN(C(=O)Cc5ccccc5)C[C@H]3N4)cc2)c1 (stereo partly drawn),-,.,.,.,.,.,.
CN(C1=C(N2CCCCC2)C(=O)c2ccccc2C1=O)c1ccccc1,.,-,-,-,-,-,.
C[C@H]1CN([C@@H](C)CO)S(=O)(=O)c2ccc(-c3ccncc3)cc2O[C@@H]1CN(C)S(C)(=O)=O,-,.,-,.,.,.,.
COCC(=O)N1CC2(C1)[C@@H](c1ccc(-c3ccccc3)cc1)[C@@H](CO)N2C(=O)COC,-,.,.,.,.,.,.
CC(C)(C)NC(=O)c1cc(-c2ccc3c(c2)OCO3)nc2ccccc12,-,-,-,-,-,+,-
O=C(C[C@@H]1C=C[C@@H](NC(=O)c2ccccc2)[C@H](CO)O1)Nc1ccc(-c2ccccc2)cc1,-,.,-,.,.,.,.
SMILES,RAD52 inh,FID counter,RAD54 branch,UBC13 polyUb,Apaf-1 inh,Neddyl block,Neddyl conf
CSc1ccccc1NC(=S)N/N=C/c1cccn1Cc1ccc(F)cc1,-,-,.,-,-,+,-
C[C@@H]1CN([C@@H](C)CO)C(=O)Cc2cc(NS(=O)(=O)c3ccc(Cl)cc3)ccc2O[C@H]1CN(C)CC1CC1,-,.,-,.,.,.,.
COc1ccc(-c2sc3cc4c(cc3c2C#Cc2cncn2C)OCO4)cc1,-,.,-,-,-,.,.
Cc1cc(C)c2nc(N3CCN(C)CC3)c(C#N)cc2c1,.,-,-,-,-,+,-
FC(F)C(F)(F)Oc1cccc(Nc2nccn3c(-c4cccc5ccccc45)cnc23)c1,-,.,-,.,.,+,-
CC(C)N1CCc2c(sc(NC(=O)Cc3ccccc3)c2C(N)=O)C1,-,-,-,-,-,-,.

# Screens as filed in PubChem BioAssay.
